Data as given in ChEMBL document CHEMBL4422687, “Highly potent and selective aryl-1,2,3-triazolyl benzylpiperidine inhibitors toward butyrylcholinesterase in Alzheimer's disease” (Bioorg Med Chem, 2019).
Calls of active or inactive are those of the source. The calls are words filed in the database; no cut-off is given here.

Columns and labels:
Cholinesterase [1] = target: T1, Cholinesterase (Homo sapiens, UniProt P06276); test: Inhibition of recombinant human BuChE using butyrylthiocholine iodide as substrate preincubated for 5 mins followed by substrate addition and measured for 5 mins by Ellman's method
T1 sequence (P06276 whole entry): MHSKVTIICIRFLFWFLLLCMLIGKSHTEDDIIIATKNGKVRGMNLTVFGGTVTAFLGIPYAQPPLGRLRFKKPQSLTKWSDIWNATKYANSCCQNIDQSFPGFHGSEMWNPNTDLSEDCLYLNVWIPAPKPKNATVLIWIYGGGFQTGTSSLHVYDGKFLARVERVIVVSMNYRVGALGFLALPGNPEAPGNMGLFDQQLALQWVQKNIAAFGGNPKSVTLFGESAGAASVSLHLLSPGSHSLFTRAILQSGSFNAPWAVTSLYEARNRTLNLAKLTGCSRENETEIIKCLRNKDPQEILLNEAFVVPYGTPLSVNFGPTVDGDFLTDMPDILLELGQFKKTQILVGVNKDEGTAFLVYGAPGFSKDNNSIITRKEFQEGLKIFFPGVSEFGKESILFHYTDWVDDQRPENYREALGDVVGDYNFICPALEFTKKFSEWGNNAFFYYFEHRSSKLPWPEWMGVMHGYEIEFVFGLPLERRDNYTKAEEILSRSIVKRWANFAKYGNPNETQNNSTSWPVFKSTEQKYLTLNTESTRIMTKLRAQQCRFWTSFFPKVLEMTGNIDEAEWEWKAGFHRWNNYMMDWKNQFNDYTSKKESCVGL

Acetylcholinesterase = Acetylcholinesterase (Homo sapiens, UniProt P22303); test: Inhibition of recombinant human AChE using acetylthiocholine iodide as substrate preincubated for 5 mins followed by substrate addition and measured for 5 mins by Ellman's method
Chain of Acetylcholinesterase (P22303 whole entry): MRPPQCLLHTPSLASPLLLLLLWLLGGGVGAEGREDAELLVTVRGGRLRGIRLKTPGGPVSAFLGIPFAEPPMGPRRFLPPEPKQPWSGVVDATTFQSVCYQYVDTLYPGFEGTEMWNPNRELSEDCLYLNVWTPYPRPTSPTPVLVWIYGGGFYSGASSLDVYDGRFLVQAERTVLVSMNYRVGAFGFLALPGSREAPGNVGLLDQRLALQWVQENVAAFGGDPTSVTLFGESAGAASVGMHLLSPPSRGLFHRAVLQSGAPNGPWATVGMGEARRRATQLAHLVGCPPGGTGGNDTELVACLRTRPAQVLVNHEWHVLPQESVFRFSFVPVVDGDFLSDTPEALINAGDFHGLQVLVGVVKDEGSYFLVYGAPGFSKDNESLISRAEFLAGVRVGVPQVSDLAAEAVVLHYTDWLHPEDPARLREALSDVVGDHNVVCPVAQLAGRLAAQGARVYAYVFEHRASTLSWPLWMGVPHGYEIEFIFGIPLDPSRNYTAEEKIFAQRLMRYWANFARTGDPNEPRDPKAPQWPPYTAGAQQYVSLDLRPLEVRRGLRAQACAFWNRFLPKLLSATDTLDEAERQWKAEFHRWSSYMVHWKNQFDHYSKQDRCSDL

SH-SY5Y [2] = test: Cytotoxicity against human SH-SY5Y cells assessed as reduction in cell viability at BuChE IC50 after 24 hrs by XTT assay; assay type: cell-based
Method in brief: (§1)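 SH-SY5Y human neuroblastoma cells were treated with seven concentrations of each compound. Viability was read by XTT colorimetric assay after a 24 h or 120 h recovery period.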

SH-SY5Y [3] = test: Cytotoxicity against human SH-SY5Y cells assessed as reduction in cell viability at BuChE IC50 after 120 hrs by XTT assay; assay type: cell-based; method in brief: as §1
SH-SY5Y [4] = test: Cytotoxicity against human SH-SY5Y cells assessed as reduction in cell viability at 40 uM after 24 hrs by XTT assay; assay type: cell-based
Cholinesterase [5] = target: T1, Cholinesterase; test: Mixed-type inhibition of recombinant human BuChE using varying levels of butyrylthiocholine iodide as substrate by Lineweaver-burk plot analysis
SH-SY5Y [6] = test: Cytotoxicity against human SH-SY5Y cells assessed as reduction in cell viability at 39.6 nM after 24 hrs by XTT assay; assay type: cell-based; conditions: 0.0396 µM
SH-SY5Y [7] = test: Cytotoxicity against human SH-SY5Y cells assessed as reduction in cell viability at 80 uM after 24 hrs by XTT assay; assay type: cell-based
SH-SY5Y [8] = test: Cytotoxicity against human SH-SY5Y cells assessed as reduction in cell viability at 2.5 uM after 24 hrs by XTT assay; assay type: cell-based
Cholinesterase [9] = target: T1, Cholinesterase; test: Potency index, ratio of donepezil IC50 to test compound IC50 for recombinant human BuChE
Homo sapiens = organism: Homo sapiens; test: Selectivity ratio of IC50 for recombinant human AChE to IC50 for recombinant human BuChE

SMILES	IC50 (Cholinesterase [1])	IC50 (Acetylcholinesterase)	Activity (SH-SY5Y [2])	also measured
c1ccc(CN2CCC(Cn3cc(CSc4nc5ccccc5[nH]4)nn3)CC2)cc1	0.065 µM	7.33 µM	–	–
c1ccc(CN2CCC(Cn3cc(CNc4ncnc5ccccc45)nn3)CC2)cc1	2.95 µM	4.22 µM	–	–
O=C1c2ccccc2C(=O)N1Cc1cn(CC2CCN(Cc3ccccc3)CC2)nn1	> 10 µM	4.9 µM	–	–
O=C(Cc1c[nH]c2ccccc12)NCc1cn(CC2CCN(Cc3ccccc3)CC2)nn1	5.3 µM	> 10 µM	–	–
COc1cc2c(cc1OC)C(=O)C(Cc1cn(CC3CCN(Cc4ccccc4)CC3)nn1)C2 (stereo not drawn)	> 10 µM	4.92 µM	–	–
N[C@@H](CCCCn1cc(-c2ccccc2)nn1)C(=O)NCC1CCN(Cc2ccccc2)CC1	0.97 µM	> 10 µM	Non-Toxic	Activity (SH-SY5Y [3]): Non-Toxic; Activity (SH-SY5Y [4]): Toxic
N[C@@H](Cn1cc(-c2ccccc2)nn1)C(=O)NCC1CCN(Cc2ccccc2)CC1	0.0099 µM	> 10 µM	Non-Toxic	inhibition (Cholinesterase [5]): Active; Activity (SH-SY5Y [6]): Toxic; Activity (SH-SY5Y [3]): Non-Toxic
CCOc1ccc2[nH]c(SCc3cn(CC4CCN(Cc5ccccc5)CC4)nn3)nc2c1	1.91 µM	6.9 µM	–	–
COc1cc2ncnc(NCc3cn(CC4CCN(Cc5ccccc5)CC4)nn3)c2cc1OC	> 10 µM	3.94 µM	–	–
CC(=O)N[C@@H](CCCCn1cc(-c2ccccc2)nn1)C(=O)NCC1CCN(Cc2ccccc2)CC1	1.02 µM	> 10 µM	Non-Toxic	Activity (SH-SY5Y [3]): Non-Toxic; Activity (SH-SY5Y [7]): Toxic; Activity (SH-SY5Y [8]): Toxic; Ratio IC50 (Cholinesterase [9]): 9
CC(=O)N[C@@H](Cn1cc(-c2ccccc2)nn1)C(=O)NCC1CCN(Cc2ccccc2)CC1	0.00017 µM	> 10 µM	Non-Toxic	inhibition (Cholinesterase [5]): Active; Ratio IC50 (Homo sapiens): > 58000; Ratio IC50 (Cholinesterase [9]): 53000
